Data set [1] is described as follows: Lipophilicity, log D of the compound by chromatography. The data set is classed as physicochemical.
Data set [2] can be described thus: Oral bioavailability in Sprague-Dawley rat at 4 mg/kg. Format: ADME, organism-based. Particulars: in vivo; call rule not given here. In outline:
(§1)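 IV parameters were taken from a 1 mg/kg dose given as a 30 min infusion.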

The nature of data set [3]: Clearance in Sprague-Dawley rat at 1 mg/kg, iv administered as infusion over 30 mins. The data set is classed as ADME, organism-based. Also noted: dose 1 mg/kg, route intravenous. To be noted: in vivo. The method in brief: as §1
A short description of data set [4]: Clearance in beagle dog at 1 mg/kg, iv administered as infusion over 30 mins. The data set is classed as ADME, organism-based, Canis lupus familiaris. On the set-up: dose 1 mg/kg, route intravenous. Particulars: in vivo.
Data set [5] in a line: Clearance in cynomolgus monkey at 1 mg/kg, iv administered as infusion over 30 mins. Format: ADME, organism-based, Macaca fascicularis. On the set-up: dose 1 mg/kg, route intravenous. Particulars: in vivo.
Data set [6] can be described thus: Volume of distribution at steady state in Sprague-Dawley rat. Format: ADME, organism-based. To be noted: in vivo, read-out: Vdss.
The nature of data set [7]: Volume of distribution at steady state in beagle dog. Format: ADME, organism-based, Canis lupus familiaris. Particulars: in vivo, read-out: Vdss.
Data set [8] can be described thus: Volume of distribution at steady state in cynomolgus monkey. The data set is classed as ADME, organism-based, Macaca fascicularis. Particulars: in vivo, read-out: Vdss.
A short description of data set [9]: Terminal half life in po dosed Sprague-Dawley rat. The data set is classed as ADME, organism-based. To be noted: in vivo, read-out: beta t1/2 (converted).
A short description of data set [10]: Terminal half life in po dosed beagle dog. The data set is classed as ADME, organism-based, Canis lupus familiaris. Particulars: in vivo, read-out: beta t1/2 (converted).
Data set [11] can be described thus: Terminal half life in po dosed cynomolgus monkey. To be noted: in vivo, read-out: beta t1/2 (converted). The data set is classed as ADME, organism-based, Macaca fascicularis.
Data set [12] is described as follows: Terminal half life in po dosed human. Format: ADME, organism-based. Particulars: in vivo, read-out: beta t1/2 (converted).
Data set [13] can be described thus: Oral bioavailability in beagle dog at 4 mg/kg. Format: ADME, organism-based, Canis lupus familiaris. To be noted: in vivo.
The nature of data set [14]: Oral bioavailability in cynomolgus monkey at 4 mg/kg. Format: ADME, organism-based, Macaca fascicularis. To be noted: in vivo.
Data set [15] in a line: Ratio of AUC (0 to 12 hrs) in lung to AUC (0 to 12 hrs) in plasma of Sprague-Dawley rat at 1 mg/kg, iv. Format: ADME, organism-based. On the set-up: dose 1 mg/kg, route intravenous.
The nature of data set [16]: Ratio of AUC (0 to 12 hrs) in epithelial lining fluid to AUC (0 to 12 hrs) in plasma of Sprague-Dawley rat at 1 mg/kg, iv. Format: ADME, organism-based. On the set-up: dose 1 mg/kg, route intravenous.
Another data set concerns Lung. Briefly: Drug uptake in lung tissue of Sprague-Dawley rat at 1 mg/kg, iv relative to plasma level. Format: ADME, organism-based. On the set-up: dose 1 mg/kg, route intravenous. Particulars: in vivo.
The subject of data set [17] is Plasma. Briefly: Drug uptake in epithelial lining fluid of Sprague-Dawley rat at 1 mg/kg, iv relative to plasma level. The data set is classed as ADME, organism-based. On the set-up: dose 1 mg/kg, route intravenous. Particulars: in vivo.
The nature of data set [18]: Drug uptake in bovine lung relative to plasma level. The data set is classed as ADME, Bos taurus. Particulars: cattle.
The test system of data set [19] is Plasma. Briefly: Drug uptake in dog lung relative to plasma level. The data set is classed as ADME, Canis lupus familiaris.

As usually defined, the chromatographic logD is a lipophilicity value derived from retention on a column. One may read the clearance as a measure of how efficiently the substance is removed, as volume per time. The term Kp denotes the ratio of the level in a tissue or fluid to that in plasma or blood.

For `Cc1[nH]c2cc([C@@H]3CCCCN3C(=O)c3cc(Cl)ccc3NS(C)(=O)=O)nn2c(=O)c1C`, in data set [1], the chromatographic logD was 1.9.

For the compound `Cc1[nH]c2cc([C@@H]3CCCCN3C(=O)c3ccccc3NS(C)(=O)=O)nn2c(=O)c1C`, in [1], the chromatographic logD is 1.3. Also, the bioavailability in data set [2] was 1.5%. As to `Cc1[nH]c2cc([C@@H]3CCCCN3C(=O)c3ccccc3)nn2c(=O)c1C`, the chromatographic logD in data set [1] worked out at 1.4. On the same count and under the same terms, as for `Cc1[nH]c2cc([C@@H]3CCCCN3C(=O)c3ccccc3O)nn2c(=O)c1C`, the figure is 1.1; as for `Cc1[nH]c2cc([C@@H]3CCCCN3C(=O)c3ccccc3N)nn2c(=O)c1C`, 1.4. As for `CC(=O)Nc1ccccc1C(=O)N1CCCC[C@H]1c1cc2[nH]c(C)c(C)c(=O)n2n1`, the chromatographic logD in data set [1] is 0.88. In turn, `COC(=O)Nc1ccccc1C(=O)N1CCCC[C@H]1c1cc2[nH]c(C)c(C)c(=O)n2n1` gave a chromatographic logD in data set [1] of 1.3.

In data set [1], `Cc1[nH]c2cc([C@@H]3CCCCN3C(=O)c3ccccc3NS(=O)(=O)C3CC3)nn2c(=O)c1C` displayed a chromatographic logD of 1.6.

In turn, `Cc1[nH]c2cc([C@@H]3CCCCN3C(=O)c3ccccc3N(C)S(C)(=O)=O)nn2c(=O)c1C` returned a chromatographic logD in data set [1] of 1.1. In data set [1], `Cc1[nH]c2cc([C@@H]3CCCCN3C(=O)c3cccc(F)c3NS(C)(=O)=O)nn2c(=O)c1C` gave a chromatographic logD of 1.3. `Cc1[nH]c2cc([C@@H]3CCCCN3C(=O)c3ccc(F)cc3NS(C)(=O)=O)nn2c(=O)c1C` came in with a chromatographic logD in data set [1] of 1.5. Same read-out and setting: as for `Cc1[nH]c2cc([C@@H]3CCCCN3C(=O)c3cc(F)ccc3NS(C)(=O)=O)nn2c(=O)c1C`, the figure is 1.4; as for `Cc1ccc(NS(C)(=O)=O)c(C(=O)N2CCCC[C@H]2c2cc3[nH]c(C)c(C)c(=O)n3n2)c1`, 1.7. The compound `Cc1[nH]c2cc([C@@H]3CCCCN3C(=O)c3cc(C(F)(F)F)ccc3NS(C)(=O)=O)nn2c(=O)c1C` returned a chromatographic logD in data set [1] of 1.9. The same measure, in the same setting: as for `Cc1[nH]c2cc([C@@H]3CCCCN3C(=O)c3cc(Br)ccc3NS(C)(=O)=O)nn2c(=O)c1C`, the figure is 2; as for `Cc1[nH]c2cc([C@@H]3CCCCN3C(=O)c3cc(-c4ccccc4)ccc3NS(C)(=O)=O)nn2c(=O)c1C`, 2.6; as for `Cc1[nH]c2cc([C@@H]3CCCCN3C(=O)c3c(Cl)cccc3NS(C)(=O)=O)nn2c(=O)c1C`, 1.8. In the case of `Cc1cn2nc([C@@H]3CCCCN3C(=O)c3ccccc3NS(C)(=O)=O)cc2nc1C`, the chromatographic logD in data set [1] came to 3. In data set [2], the bioavailability turned out to be 18%. Take `Cc1nc2cc([C@@H]3CCCCN3C(=O)c3ccccc3NS(C)(=O)=O)nn2c(C)c1C`: the chromatographic logD in [1] came to 2.7. `CNc1c(C)c(C)nc2cc([C@@H]3CCCCN3C(=O)c3ccccc3NS(C)(=O)=O)nn12` yielded a chromatographic logD in [1] of 2.6. Consider `Cc1ccc(NS(C)(=O)=O)c(C(=O)N2CCCC[C@H]2c2cc3nc(C)c(C)cn3n2)c1`, for which the chromatographic logD in data set [1] was 3.1. The bioavailability in [2] was 86%.

With `Cc1ccc(NS(C)(=O)=O)c(C(=O)N2CCCC[C@H]2c2cc3nc(C)c(C)c(C)n3n2)c1`, the chromatographic logD in data set [1] was determined as 3.1. Besides, the bioavailability in data set [2] was found to be 26%. For `CNc1c(C)c(C)nc2cc([C@@H]3CCCCN3C(=O)c3cc(C)ccc3NS(C)(=O)=O)nn12`, the chromatographic logD in data set [1] amounted to 2.8. For the compound `Cc1ccc(NS(C)(=O)=O)c(C(=O)N2CCCC[C@H]2c2cc3nc(C)cc(C)n3n2)c1`, the chromatographic logD in data set [1] was 2.7. As to `Cc1ccc(NS(C)(=O)=O)c(C(=O)N2CCCC[C@H]2c2cc3nc(C4CC4)cc(C)n3n2)c1`, in [1], the chromatographic logD amounted to 3.5. Moreover, in data set [2], the bioavailability turned out to be 42%. In data set [1], `Cc1ccc(NS(C)(=O)=O)c(C(=O)N2CCCC[C@H]2c2cc3nc(C4CC4)c(C)cn3n2)c1` showed a chromatographic logD of 4.1.

`Cc1ccc(NS(C)(=O)=O)c(C(=O)N2CCCC[C@H]2c2cc3nc(C4CC4)ccn3n2)c1` yielded a chromatographic logD in data set [1] of 3.7. `Cc1cn2nc([C@@H]3CCCCN3C(=O)c3cc(Cl)ccc3NS(C)(=O)=O)cc2nc1N1CCC1`: in data set [1], the chromatographic logD came to 3.8. For `Cc1cn2nc([C@@H]3CCCCN3C(=O)c3cc(Cl)ccc3NS(C)(=O)=O)cc2nc1N1CC(F)C1`, in data set [1], the chromatographic logD turned out to be 3.7.

Take `Cc1cn2nc([C@@H]3CCCCN3C(=O)c3cc(Cl)ccc3NS(C)(=O)=O)cc2nc1N1CC(C#N)C1`: the chromatographic logD in data set [1] turned out to be 3.3. Turning to `Cc1cn2nc([C@@H]3CCCCN3C(=O)c3cc(Cl)ccc3NS(C)(=O)=O)cc2nc1N1CC(O)C1`, the chromatographic logD in data set [1] was found to be 2.7. The bioavailability in [2] turned out to be 42%. As to `Cc1cn2nc([C@@H]3CCCCN3C(=O)c3cc(Cl)ccc3NS(C)(=O)=O)cc2nc1N1CC(N)C1`, the chromatographic logD in data set [1] stood at 2.1. Moreover, the bioavailability in data set [2] was determined as 67%. In [1], `Cc1cn2nc([C@@H]3CCCCN3C(=O)c3cc(Cl)ccc3NS(C)(=O)=O)cc2nc1N1CCCC1` registered a chromatographic logD of 4.4. Same read-out and setting: as for `Cc1cn2nc([C@@H]3CCCCN3C(=O)c3cc(Cl)ccc3NS(C)(=O)=O)cc2nc1N1CCC(F)(F)C1`, the figure is 4.2. Consider `Cc1cn2nc([C@@H]3CCCCN3C(=O)c3cc(Cl)ccc3NS(C)(=O)=O)cc2nc1N1CC[C@@H](C#N)C1`, for which the chromatographic logD in data set [1] worked out at 3.7. With `Cc1cn2nc([C@@H]3CCCCN3C(=O)c3cc(Cl)ccc3NS(C)(=O)=O)cc2nc1N1CC[C@H](C#N)C1`, the chromatographic logD in data set [1] amounted to 3.6. In the case of `Cc1cn2nc([C@@H]3CCCCN3C(=O)c3cc(Cl)ccc3NS(C)(=O)=O)cc2nc1N1CC[C@@H](O)C1`, the chromatographic logD in data set [1] was determined as 2.8. For the same compound, in data set [2], the bioavailability came to 71%. In data set [1], `Cc1cn2nc([C@@H]3CCCCN3C(=O)c3cc(Cl)ccc3NS(C)(=O)=O)cc2nc1N1CC[C@H](O)C1` showed a chromatographic logD of 2.9.

`Cc1cn2nc([C@@H]3CCCCN3C(=O)c3cc(Cl)ccc3NS(C)(=O)=O)cc2nc1N1CC[C@@H](N)C1` returned a chromatographic logD in [1] of 2. In the case of `Cc1cn2nc([C@@H]3CCCCN3C(=O)c3cc(Cl)ccc3NS(C)(=O)=O)cc2nc1N1CC[C@H](N)C1` [PRESATOVIR], the chromatographic logD in data set [1] amounted to 2. In addition, the results for the bioavailability in data set [2], in [13] and in [14] were 46%, 130% and 60%, respectively. Besides, the clearance in [3] was 32.2 mL/min/kg; in data set [4], 3.83 mL/min/kg; in [5], 6 mL/min/kg. In addition, the Vd in data set [6] was determined as 9.75 L/kg; in data set [7], 2.91 L/kg; in data set [8] it was 4.95 L/kg. The half-life was 3.4 h in data set [9], 8.9 h in data set [10], 10 h in data set [11] and 35 h in data set [12]. The Kp amounted to 26 in [15] and 10 in data set [16]. Besides, the Drug uptake entry in the data set with Lung is listed as “Not Active”; in the data set on Plasma [17], “Not Active”; in data set [18], “Active”; in the data set on Plasma [19] it was “Active”.

For the origin of these results see ChEMBL document CHEMBL3407466, “Discovery of an oral respiratory syncytial virus (RSV) fusion inhibitor (GS-5806) and clinical proof of concept in a human RSV challenge study” (J Med Chem, 2015).
